In ChEMBL document CHEMBL3425405, “Discovery of Small Molecules for Up-Regulating the Translation of Antiamyloidogenic Secretase, a Disintegrin and Metalloproteinase 10 (ADAM10), by Binding to the G-Quadruplex-Forming Sequence in the 5' Untranslated Region (UTR) of Its mRNA” (J Med Chem, 2015):
Calls of active or inactive are those of the source. The calls are words filed in the database; no cut-off is given here.

Experiments:
Format in all cases: cell-based
HeLa [1] = assay: Binding affinity to ADAM10 A10-RNA QGRS (unknown origin) transfected in human HeLa cells assessed as increase in ADAM10 translation efficiency at 0.5 uM after 24 hrs by Renilla/firefly dual luciferase reporter assay
Procedure, shortened: (§1)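 HeLa cells transfected with 0.8 μg A10-Wt, A10-Mut or A10-Del plasmid (G-quadruplex motif upstream of Renilla in psiCHECK-2). Screening: 24 h at a single 2 μM concentration. Follow-up: plasmid for 12 h, then 0, 0.5, 1 or 2.5 μM for 24 h. Renilla normalized to firefly, relative to untreated control; mean ± SD of three independent measurements.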

HeLa [2] = assay: Binding affinity to ADAM10 5'-UTR mutant RNA QGRS (unknown origin) transfected in human HeLa cells assessed as increase in ADAM10 translation efficiency at 0.5 uM after 24 hrs by Renilla/firefly dual luciferase reporter assay
Procedure, shortened: (§2)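 HeLa cells transfected with 0.8 μg 5′UTR-Wt or 5′UTR-Mut dual-luciferase plasmid. After 12 h, incubated 24 h with 0, 0.5, 1 or 2.5 μM compound. Renilla luciferase normalized to firefly and expressed relative to the ligand-free control; mean ± SD of three independent experiments, each in triplicate.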

HeLa [3] = assay: Binding affinity to ADAM10 5'-UTR RNA QGRS (unknown origin) transfected in human HeLa cells assessed as increase in ADAM10 translation efficiency at 1 uM after 24 hrs by Renilla/firefly dual luciferase reporter assay; procedure, shortened: as §2
HEK-APP [4] = assay: Binding affinity to ADAM10 A10-RNA QGRS (unknown origin) transfected in HEK-APP cells assessed as increase in sAPPalpha level at 1.5 uM after 48 hrs by Western blotting method
Procedure, shortened: (§3)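 HEK-APP cells (DMEM, 10% FBS, 2 mM glutamine, 0.2 mg/mL G418) treated with 0, 0.5, 0.75, 1 or 1.5 μM compound for 48 h. Lysates in Tris/NaCl/EDTA/1% Triton buffer immunoblotted for ADAM10, APP and β-actin; conditioned medium blotted for sAPPα. Signal by densitometry, normalized to β-actin, relative to blank control; mean ± SD, three independent experiments.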

HeLa [5] = assay: Binding affinity to ADAM10 A10-RNA QGRS (unknown origin) transfected in human HeLa cells assessed as increase in ADAM10 translation efficiency at 2 uM after 24 hrs by Renilla/firefly dual luciferase reporter assay; procedure, shortened: as §1
HEK-APP [6] = assay: Binding affinity to ADAM10 A10-RNA QGRS (unknown origin) transfected in HEK-APP cells assessed as increase in ADAM10 protein expression at 1 uM after 48 hrs by Western blotting method; procedure, shortened: as §3

## CCn1c2ccccc2c2cc(/C=C/c3cc(N4CCN(C)CC4)c4ccccc4[n+]3C)ccc21.[I-]
HeLa [1]
  Activity: 14.1%
HeLa [2]
  Activity: inactive
HeLa [3]
  Activity: 22.5%
HEK-APP [4]
  fold change (FC): 3.3
HeLa [5]
  Activity: 138%
HEK-APP [6]
  Activity: 76.8%
